Results on one compound are retold here after ChEMBL document CHEMBL4304743, “Discovery of ( E)- N1-(3-Fluorophenyl)- N3-(3-(2-(pyridin-2-yl)vinyl)-1 H-indazol-6-yl)malonamide (CHMFL-KIT-033) as a Novel c-KIT T670I Mutant Selective Kinase Inhibitor for Gastrointestinal Stromal Tumors (GISTs)” (J Med Chem, 2019).

Experiment [1] concerns Mast/stem cell growth factor receptor Kit (Homo sapiens), P10721 [L576P]. Briefly: Inhibition of TEL fused c-KIT L576P mutant (unknown origin) transfected in mouse BAF3 cells assessed as growth inhibition after 72 hrs by CCK8 assay. Type of experiment: cell-based. The method, boiled down: (§1)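 Tel-c-KIT-transformed BaF3 lines (IL-3 independent) kept in RPMI 1640 with 10% FBS, 2% L-glutamine and pen/strep. Cells at 1.5 to 5 × 10^4 cells/mL mixed with graded compound and incubated 72 h at 37 °C, 5% CO2. Viability by CCK-8 absorbance at 450 nm, normalized to DMSO. GI50 from dose–response fit.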
Mast/stem cell growth factor receptor Kit (Homo sapiens), P10721 [L576P], sequence (P10721 whole entry L576P, the tested form may be a part): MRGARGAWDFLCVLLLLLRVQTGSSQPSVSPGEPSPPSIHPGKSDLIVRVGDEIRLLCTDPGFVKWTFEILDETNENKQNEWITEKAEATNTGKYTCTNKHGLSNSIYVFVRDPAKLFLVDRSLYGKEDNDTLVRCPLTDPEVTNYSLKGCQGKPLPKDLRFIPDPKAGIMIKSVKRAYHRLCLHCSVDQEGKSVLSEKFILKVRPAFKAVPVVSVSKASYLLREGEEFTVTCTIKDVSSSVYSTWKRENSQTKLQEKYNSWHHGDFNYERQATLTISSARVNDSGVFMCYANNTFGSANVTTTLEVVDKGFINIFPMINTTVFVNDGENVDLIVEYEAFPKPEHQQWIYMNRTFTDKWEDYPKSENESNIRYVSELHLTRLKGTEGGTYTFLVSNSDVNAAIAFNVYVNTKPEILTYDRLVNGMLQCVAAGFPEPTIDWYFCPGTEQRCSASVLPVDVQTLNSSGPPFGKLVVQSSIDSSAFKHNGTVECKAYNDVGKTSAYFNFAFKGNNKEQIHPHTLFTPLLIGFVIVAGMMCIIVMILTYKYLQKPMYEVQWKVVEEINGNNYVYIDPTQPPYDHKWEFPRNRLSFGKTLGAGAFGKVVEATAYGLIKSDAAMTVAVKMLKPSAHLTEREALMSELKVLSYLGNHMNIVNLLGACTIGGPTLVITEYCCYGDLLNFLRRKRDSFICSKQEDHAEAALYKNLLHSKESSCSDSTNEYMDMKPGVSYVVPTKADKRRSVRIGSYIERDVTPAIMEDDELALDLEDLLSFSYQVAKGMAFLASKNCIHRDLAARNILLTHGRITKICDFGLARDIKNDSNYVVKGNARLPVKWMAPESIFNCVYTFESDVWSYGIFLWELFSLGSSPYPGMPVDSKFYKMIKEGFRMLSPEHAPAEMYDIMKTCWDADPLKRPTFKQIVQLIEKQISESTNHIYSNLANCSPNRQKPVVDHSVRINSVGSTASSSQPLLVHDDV
In general terms: Tetrazolium assays rely on reduction of a dye to a coloured formazan, in cell work by metabolically active cells.

Experiment [2] concerns Mast/stem cell growth factor receptor Kit (Homo sapiens), P10721 [UNDEFINED MUTATION]. Particulars: GISTT1, 1 uM.
Mast/stem cell growth factor receptor Kit (Homo sapiens), P10721 [UNDEFINED MUTATION], sequence (P10721 whole entry, looked up, stated change not applied, the tested form may be a part): as the sequence (P10721 whole entry L576P, the tested form may be a part) above, with P576L counted along it
Experiment [3] has as its system Mast/stem cell growth factor receptor Kit (Homo sapiens), P10721 [V559G]. Briefly: Inhibition of TEL fused c-KIT V559G mutant (unknown origin) transfected in mouse BAF3 cells assessed as growth inhibition after 72 hrs by CCK8 assay. Type of experiment: cell-based. The method, boiled down: as §1
Experiment [4] is described as follows: Antiproliferative activity against human GIST5R cells harboring c-KIT 560 to 578 deletion/T670I double mutant incubated for 72 hrs by CCK8 assay. Type of experiment: functional. The method, boiled down: (§2)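 Adherent GIST cells seeded at 1.5-5 × 10^4 cells/mL and left overnight at 37 °C, 5% CO2. Medium then replaced with medium holding serial compound dilutions; 72 h incubation. Viability by CCK-8, absorbance at 450 nm, normalized to DMSO control; GI50 from dose-response fit.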

Experiment [5] in a line: Antiproliferative activity against human GIST48B cells incubated for 72 hrs by CCK8 assay. Type of experiment: functional. The essentials: as §2
The test system of experiment [6] is Mast/stem cell growth factor receptor Kit (Homo sapiens), P10721 [D820E]. Briefly: Inhibition of TEL fused c-KIT D820E mutant (unknown origin) transfected in mouse BAF3 cells assessed as growth inhibition after 72 hrs by CCK8 assay. The experiment is classed as cell-based. The essentials: as §1
Mast/stem cell growth factor receptor Kit (Homo sapiens), P10721 [D820E], sequence (P10721 whole entry D820E, the tested form may be a part): as the sequence (P10721 whole entry L576P, the tested form may be a part) above, with P576L, D820E counted along it
For experiment [7], the system named is Mast/stem cell growth factor receptor Kit (Homo sapiens), P10721 [UNDEFINED MUTATION]. Particulars: GISTT1, 1 uM. The source holds these as a separate data set.
The subject of experiment [8] is Mast/stem cell growth factor receptor Kit (Homo sapiens), P10721 [V654A]. The experiment in a line: Inhibition of TEL fused c-KIT V654A mutant (unknown origin) transfected in mouse BAF3 cells assessed as growth inhibition after 72 hrs by CCK8 assay. Type of experiment: cell-based. The essentials: as §1
Experiment [9] in a line: Antitumor activity against human GIST5R cells xenografted in nude mouse assessed as tumor weight at 100 mg/kg, po administered […] via gavage for 28 days (reference value: 0.59g). Type of experiment: functional. The method, boiled down: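 Female nu/nu mice (5 weeks old) given subcutaneous right-flank GIST-5R cells in Matrigel. Dosing began at tumors of 200-400 mm3; randomized, 4 mice per group. Daily oral dosing (QD) at 25, 50 or 100 mg/kg in 0.5% methylcellulose/0.4% Tween80, or vehicle alone, for 28 days. Body weight and tumor volume, (W²×L)/2, measured daily; mean±SEM.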

Experiment [10] concerns the target Mast/stem cell growth factor receptor Kit (Homo sapiens, UniProt P10721). Briefly: Inhibition of wild type TEL fused c-KIT (unknown origin) transfected in mouse BAF3 cells assessed as growth inhibition after 72 hrs by CCK8 assay. The experiment is classed as cell-based. As to conditions: baf3, 72 h. The essentials:
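IL-3 independent BaF3 cells stably expressing tel-c-KIT wt or tel-c-KIT T670I, grown in RPMI 1640 with 10% FBS, 2% L-glutamine, 37 °C, 5% CO2. Suspension cells at 1.5 to 5 × 10^4 cells/mL mixed with serial compound dilutions and incubated 72 h. Viability read by CCK-8 absorbance at 450 nm, normalized to DMSO; GI50 from curve fit. Selectivity is wt GI50 over T670I GI50.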

For experiment [11], the system named is GISTT1. The experiment in a line: Antiproliferative activity against human GISTT1 cells harboring c-KIT 560 to 578 deletion mutant incubated for 72 hrs by CCK8 assay. Type of experiment: functional. Particulars: GISTT1, 72 h. The essentials:
as §2

The test system of experiment [12] is GISTT1. The experiment in a line: Antiproliferative activity against human GISTT1 cells harboring c-KIT 560 to 578 deletion/T670I double mutant incubated for 72 hrs by CCK8 assay. Type of experiment: functional. As to conditions: GISTT1, 72 h. The essentials: as §2
For experiment [13], the system named is Mast/stem cell growth factor receptor Kit (Homo sapiens), P10721 [UNDEFINED MUTATION]. Particulars: 1 uM.
For experiment [14], the system named is Mast/stem cell growth factor receptor Kit (Homo sapiens), P10721 [V559A]. Briefly: Inhibition of TEL fused c-KIT V559A mutant (unknown origin) transfected in mouse BAF3 cells assessed as growth inhibition after 72 hrs by CCK8 assay. Type of experiment: cell-based. The essentials:
as §1

Another experiment concerns GIST882. Briefly: Antiproliferative activity against human GIST882 cells harboring c-KIT K642E mutant incubated for 72 hrs by CCK8 assay. Type of experiment: functional. Particulars: GIST882, 72 h. The essentials: as §2

Activity calls are given as the source filed them. The rule behind the calls is not given here.

Mast/stem cell growth factor receptor Kit (Homo sapiens), P10721 [V559G], sequence (P10721 whole entry V559G, the tested form may be a part): as the sequence (P10721 whole entry L576P, the tested form may be a part) above, with V559G, P576L counted along it
Mast/stem cell growth factor receptor Kit (Homo sapiens), P10721 [V559A], sequence (P10721 whole entry V559A, the tested form may be a part): as the sequence (P10721 whole entry L576P, the tested form may be a part) above, with V559A, P576L counted along it
Mast/stem cell growth factor receptor Kit (Homo sapiens), P10721 [V654A], sequence (P10721 whole entry V654A, the tested form may be a part): as the sequence (P10721 whole entry L576P, the tested form may be a part) above, with P576L, V654A counted along it
Mast/stem cell growth factor receptor Kit, sequence (P10721 whole entry, the tested form may be a part): as the sequence (P10721 whole entry L576P, the tested form may be a part) above, with P576L counted along it

One may read the GI50 as the concentration at which growth is held to half of that of the control. With `Cc1ccc(NC(=O)c2ccc(CN3CCN(C)CC3)cc2)cc1Nc1nccc(-c2cccnc2)n1` [IMATINIB], the GI50 in experiment [1] was 0.115 µM; in experiment [3], 0.001 µM; in experiment [4], over 10 µM; in experiment [5], over 10 µM; in [6], 0.267 µM; in experiment [8], 2.3 µM. For the same compound, the GI50 in experiment [10] is 0.364 µM; in the experiment with GISTT1 [11] it was 0.026 µM; with GISTT1 [12], over 10 µM; in [14], 0.005 µM; with GIST882, 0.058 µM. For the same compound, the inhibition entry in experiment [2], in experiment [7] and in [13] was “inactive” in each case. The Activity in [9] amounted to 0.41 g.
